# Results reported in the EternaBench riboswitch data.
# System: MS2 coat protein
# Experiment: apparent Kd, MS2 coat protein; higher = weaker binding; RNA-MaP array; FMN 200 µM where present
# Outline: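 On Illumina sequencing-chip clusters, designs were transcribed by stalled E. coli RNA polymerase and titrated with SNAP-549-labelled MS2 coat protein (0.7 or 1.5 nM, doubling to 3 µM), without and then with constant ligand, in 100 mM Tris-HCl pH 7.5, 80 mM KCl, 4 mM MgCl2, BSA, DTT, yeast tRNA and Tween-20. Apparent Kd is the median of filtered per-cluster curve fits to green signal normalised to red-channel RNA signal and control-cluster median Fmax.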
# [1] = designed as: OFF switch for flavin mononucleotide, no ligand
# [2] = ligand present: flavin mononucleotide, designed as: OFF switch for flavin mononucleotide
# [3] = designed as: ON switch for flavin mononucleotide, no ligand
# [4] = ligand present: flavin mononucleotide, designed as: ON switch for flavin mononucleotide
Sequence,apparent Kd [1] [nM],apparent Kd [2] [nM],apparent Kd [3] [nM],apparent Kd [4] [nM]
GGAUAGGACAGAGGAUAUACGUGCUAGAGAUACUAGCAAACUUUCCUCACAUGAGGAUCACCCAUGUAGAAGGCUGUCCUAUCG,21.1,483,–,–
CACGGCGUAUCAGGAUAUGUGGGUGUCUGGACAUGAGGAUCACCCAUGUAAUCAGUAUUAGCCGUGCAGAAGGGAUCCGCUGUA,–,–,35.2,60.3
AGCUACGUUUCGUAGCAGUGUCAUCGAGAAGGCCCUGACAUGAGGAUCACCCAUGUUGUUACAUGGGAGGAUAUCGAUGAUACU,–,–,13.4,5.59
GAUCCUUCUGUUAGGAUAUGCUUUGGGCUUCCGCAGCAGAAGGAACAUGAGGAUCACCCAUGUCCGAUGCCGUC,80.5,98,–,–
GGUGCGUGUGUGAGGAUAUGCUGGUCCUUGGAUCAGCAGAAGGCACAUGAGGAUCACCCAUGUGGUGUCGUACC,490,24.8,–,–
CUAAGGGAUUGCUCGAAGACAUGAGGAUCACCCAUGUAGGCGAGAAGGGCGGCGACUUUAGCGCUGCAGGAUAUCGACUGCAGU,9,10.1,–,–
GCUGUCGCGUGAGGAUAUGGUCGGCUGUGCUGACCAGAAGGCAUGUCGAUAGACAUGAGGAUCACCCAUGUGGUUAGGGCGGCU,–,–,790,313
AAAAGAACGGCAGGAUAUGCAAGCACUGACCUCCCAAAAUAAAGAAACAUGAGGAUCACCCAUGUGCAGAAGGGCCAAAAGUGC,13.6,12.3,–,–
UGGAUGGUAUGAGGAUAUGCGCGCGAAACGCGCGCAGAAGGCAUGUCAAUAGACAUGAGGAUCACCCAUGUAUUAUCUAUCCAA,–,–,203,14.8
GUGCCUAACUAGAAGGCCCAAUGCAAAGCAUCGGGAGGAUAUGGGUUUAAUAAAUAAACAUGAGGAUCACCCAUGUGGCACAAA,–,–,–,10.4
AUUUAAUUUAAUAAGAUCACAUGAGGAUCACCCAUGUAUAUAUAGGAUAUCAGCUCGUGUAGAGCUGAGAAGGAUAUAUACUAU,316,204,–,–
AGGGAGUAAGGAUAUCGGAAAGGACACGAAAGUGACAAAGACGAGAAGGUACAUGAGGAUCACCCAUGUAAAAA,21.3,20.1,–,–
AUCAGCUCGUCAGGAUAUGCGUCACUGCUUCGGCAGUGUGGUAAGAUCACAUGAGGAUCACCCAUGUAGAAGGGACGAGCUGAU,9.91,75.2,–,–
AGUGUGUGGCAGGAUAUUCUGUUGGUUAGGACAGAAGAAGGGUCUACAUGAGGAUCACCCAUGUAAGCGGUUGA,251,428,–,–
CGCAAUAUACAGAAGGAGUUAUUUAGAGGAUUACUAGGAUAUGUUCACAUGAGGAUCACCCAUGUCAUAUGGAGUUUUAUUGCG,9.43,8.27,–,–
CAUAUCCAAGGAUAUACGAUGGCUCCUUCCAUCGUGUGACCACAUGAGGAUCACCCAUGUAGAAGGUGGAUAUU,23.2,24,–,–
CUAAAUCAUGUAGGAUAUGCAUGGCGAAGCUACGCAGAAGGACAUGAGGAUCACCCAUGUCAGUACGUCUGCGUACAGACGUUG,14.3,19.1,–,–
GGUGCUAUGUAGAAGGCAGAUCUGAUUCAGAUCUGAGGAUAUACAUGAGGAUCACCCAUGUUAUGCACCAGCACGAGAGUGCAU,13.5,35.1,–,–
CUCUAGCUCACAGGAUAUGGGUGUCGACGAUGCCCAGAAGGGUGAUUUGGCACAUGAGGAUCACCCAUGUGGGCGCUUGAAUAU,–,–,44.5,94.3
ACAGUUCUGCAAGGAUAUCGUUCUAGUUUAGUACGAGAAGGUGCUUUAGUUUUUUCUUUGUGUUGACAUGAGGAUCACCCAUGU,23.4,15.2,–,–
UGGUACUAGGGAGGAUAUGGGAAGAUACAUGAGGAUCACCCAUGUUUAAGAAUGCCGAGAGUCAACUAGAAGGCCCUAGUACCU,–,–,180,20.3
AGGGUGGGCUCAGGAUAUCAGGGAGAGAUGUGGACAUGAGGAUCACCCAUGUACCAGUGUUGUCAUGAGAAGGGAGAUACUGUA,–,–,52.7,28
UUGGACGUCGUAGGACAUGUAGGAUAUUCCUACAUGAGGAUCACCCAUGUUGACAUGGAAGAAGGACAGAAGGACGAUGUCCAU,–,–,723,46.9
CAUUUACAGGGAGGAUAUACAUGAGGAUCACCCAUGUCAUCAUACGAUAUUUCUUUUGUAUGAGUGUAGAAGGCCCAACUACCA,10.2,12,–,–
CACAAUCUAUCUGAGGAUAUCAUGAAAAAAACAUGAGGAUCACCCAUGUGCAGGAAAACUGCAUAUGAGAAGGCAGAUAGAUUGU,–,–,770,28.4
UGGUACAUGGGAGGAUAUCAUGUAGAGACAUGAGGAUCACCCAUGUCGAUGGAGACAUCGGAGAUUGAGAAGGCCCAUGUACCU,–,–,152,23.1
ACUUUAACUCGACAUGAGGAUCACCCAUGUCCUAGUACUACACAGGAUAUCUCGGACUCCUCGUGAGAGAAGGGUGAGCACUAA,–,–,395,587
CGCACUAUACAUGAGGAUCACCCAUGUUAACAUGAGCUAUUCAGAAGGCAUAAUUAGAGAAUAAAUGAGGAUAUGAUUAGUGCG,–,–,34.7,18.8

Sequence,apparent Kd [1] [nM],apparent Kd [2] [nM],apparent Kd [3] [nM],apparent Kd [4] [nM]
CGAUUUGUAGGAUAUGUAUGAGUAAUCCCUUUUUAUGAAGAACAUGAGGAUCACCCAUGUAGAAGGGCAUUGUA,19.6,17.6,–,–
CAACGUACCAGAGGAUAUGAUUGUGGGUAAAGAGCGCUCAGGUGGCUACAUGAGGAUCACCCAUGUCAGAAGGCUGGAGUUCAA,114,59.6,–,–
CCAUUUCAGUAAGGAUAUAUAAACAUGACGAUACAUGAGGAUCACCCAUGUGUAGAAGGUACUAAUACAUAUAAUGCAAUGCUC,20.4,17.2,–,–
GGGCUGUCAGGAUAUCCCGGGUUUGGGUAAACCCGGGCCCGGGAGAAGGGACAUGAGGAUCACCCAUGUGGCCC,32.1,31.8,–,–
AUGUUAGGGAGAGGAUAUUGACAUGAGGAUCACCCAUGUAUUUGGGAGUGUUUACUGAAUUCUUACGAGAAGGCUUACGAAAUU,396,242,–,–
GUCAUUGACAAGAAGGCAAACAUGAGGAUCACCCAUGUUCUGCAUGUAUAUUGAGGAUAUUGCCAAUGCAUGAGGAUCACCCAG,11.7,20.2,–,–
AAGAAGUCAGGAUAUCCUGCUCGUCACUUGCGUGAUGAGUAGGAGAAGGGACAUGAGGAUCACCCAUGUAAAGG,137,267,–,–
GCGUGGUUCUAGAAGGUGCUAGCGAUAAGCUAGCAAGGAUAUAGACAUGAGGAUCACCCAUGUCUUAAAGAAAUGGACACACGC,5.04,5.55,–,–
GUGUACAGAGGAUAUAUAUGGGCAUGGAAACAUGCAUCUUCACAUGAGGAUCACCCAUGUAGAAGGCUGUACAC,143,84.6,–,–
CUGUUAUAGGUCCAGUUUUACAACAUGAGGAUCACCCAUGUGCAGGAUAUCGUGUUAAUUUUCAUCGAGAAGGGCAUAGUCACG,37.6,105,–,–
ACGUUAAUUCGAGGAUAUCGGUGAUUUAUAUUACGAGAAGGCGAUAAUUGUGAUAAACUUAUAGACAUGAGGAUCACCCAUGUA,–,–,42.7,38.8
UUAAAUCAUGUAGGAUAUGCAUGGCGAAGCUACGCAGAAGGACAUGAGGAUCACCCAUGUUAUAGCUACCAAGUUAGGUGGCAA,99,190,–,–
AUUCCUAGUGUUAGGAUAUGCGACGGGUGACCGUUGCAGAAGGAACAUGAGGAUCACCCAUGUUUAAUAAAAUC,15.6,80.7,–,–
GUCAGCUCGUGAGGAUAUACAACACUGCUUCAGCAGUGUAUUAAGAUCACAUGAGGAUCACCCAUGUAGAAGGCACGAGCUGAU,13.8,242,–,–
GCCAUCGCAUGAGGAUAUGCUCGGGUUUCCCGAGCAGAAGGCAUGUGAUAACACAUGAGGAUCACCCAUGUAGUUAAGAUGGCA,–,–,5.69,4.83
AUGCUUCACACAGGAUAUUACAUGAGGAUCACCCAUGUUGGGCGGUAGCUCGAAAGAGCUACCGGUAAGAAGGGUGUGAAGCAU,30.4,59.2,–,–
CUUUCGUGAGGAUAUGUGGCUUCGAACGUGAGAUCGAGGCUACAGAAGGCACAUGAGGAUCACCCAUGUUCCUC,34.3,395,–,–
ACACAACAUGAGGAUCACCCAUGUUUUCGAUUCACAGGAUAUGGGACAUCCGGAGGGUGACCAGAAGGGUGACUCG,–,–,29.9,18.8
CAAGGCUUCACAGGAUAUAUUGAUGACAUGAGGAUCACCCAUGUACCGGCAGUAGAAGGGUGAACGCUCGUGGCCACGUGCGUG,–,–,130,35.6
ACUAGAUGAGGAUAUGCAUGUUUUCAUGUUCUUCUAGAUUAACAUGAGGAUCACCCAUGUAGAAGGCGUCUUUA,19.5,34.8,–,–
CCUGUACAUGAGGAUCACCCAUGUUAGGAUAUUCAGCCCGUCGAGUAUAAGGGUUUAAGAAGAAGGGACGUGGC,15.4,16.1,–,–
GUCAGCUCGUGAGGAUAUACUACACUGCUUCGGCAGUGUAUUAAGAUCACAUGAGGAUCACCCAUGUAGAAGGCACGAGCUGAU,5.95,17,–,–
GCUCGUAGACAGAAGGCGACAUGAGGAUCACCCAUGUUGGCUCGGGUAUGACCAAUCCGCAUGAUCGAGGAUAUGUCCGCGGGC,287,16.4,–,–
CCGCUGUGAGGAUAUUAGUAGUAGUCAGAAUAGACUAUUACUGAGAAGGCACAUGAGGAUCACCCAUGUUGCGG,30.8,39,–,–
AGACGGAGCUGAGGAUAUAACAUGAGGAUCACCCAUGUAAGUCUCCAGGAAACUGGAGACAAUAGUUAGAAGGCAGCUCCGUCA,13.6,22.3,–,–
UUUUUAGCAGGAUAUAUCCACGACUACAUGAGGAUCACCCAUGUGGCCGCUUGAAGUUGUAUAGAAGGGCUUUUUU,24.8,23.4,–,–
UGAACCUUCACAGGAUAUCAUGCGAAAAUUGCGUGAGAAGGGUGAAUAUGGUGUUCAUAGUUGCACAUGAGGAUCACCCAUGUA,–,–,191,128
